The values that follow come from ChEMBL document CHEMBL4190393, “Specific Stereoisomeric Conformations Determine the Drug Potency of Cladosporin Scaffold against Malarial Parasite” (J Med Chem, 2018).

Where only a bound is given, the exact number is not on record here.

Test [1] concerns the target Lysine--tRNA ligase (Plasmodium falciparum (isolate 3D7), UniProt Q8IDJ8). Description: Inhibition of Plasmodium falciparum KRS expressed in Escherichia coli BL21 using tRNA(Lys) as substrate after 45 mins in presence of L-lysine by AMP-GLO assay.
The next test deals with Plasmodium falciparum. Description: Antiparasitic activity against Plasmodium falciparum 3D7 infected in human erythrocytes after 48 hrs by SYBR green-1 staining based assay. Conditions: 3D7, 48 h. The test is classed as functional, organism-based.
Test [2] concerns the target T1, Lysine--tRNA ligase (Homo sapiens, UniProt Q15046). The experiment in a line: Binding affinity to human KRS expressed in Escherichia coli BL21 by thermal shift assay. The essentials:
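Protein thermal shift assay with Hs-KRS at 4 μM in the presence of L-lysine; binding read out as the shift in melting temperature (ΔTm, °C) produced by each ligand.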
Target sequence in this assay (Q15046 2-597 limits assumed): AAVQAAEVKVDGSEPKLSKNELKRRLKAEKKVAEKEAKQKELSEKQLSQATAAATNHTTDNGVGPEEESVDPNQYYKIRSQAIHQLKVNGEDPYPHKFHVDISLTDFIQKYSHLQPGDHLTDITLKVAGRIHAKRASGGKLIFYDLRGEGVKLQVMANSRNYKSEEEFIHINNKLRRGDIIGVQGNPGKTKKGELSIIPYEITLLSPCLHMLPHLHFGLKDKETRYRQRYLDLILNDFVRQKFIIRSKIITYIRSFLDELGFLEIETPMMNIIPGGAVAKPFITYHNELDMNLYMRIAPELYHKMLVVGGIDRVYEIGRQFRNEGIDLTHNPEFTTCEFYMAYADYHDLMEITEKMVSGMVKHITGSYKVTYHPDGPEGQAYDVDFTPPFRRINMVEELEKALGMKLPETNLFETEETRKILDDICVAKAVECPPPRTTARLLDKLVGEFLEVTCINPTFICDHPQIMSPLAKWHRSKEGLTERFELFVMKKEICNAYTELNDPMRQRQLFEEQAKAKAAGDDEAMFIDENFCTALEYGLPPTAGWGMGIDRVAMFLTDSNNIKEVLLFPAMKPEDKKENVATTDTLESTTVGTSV

Test [3] addresses T1, Lysine--tRNA ligase. Description: Inhibition of human KRS expressed in Escherichia coli BL21 using tRNA(Lys) as substrate after 1 hr in presence of L-lysine by AMP-GLO assay.
Target sequence in this assay (Q15046 whole entry): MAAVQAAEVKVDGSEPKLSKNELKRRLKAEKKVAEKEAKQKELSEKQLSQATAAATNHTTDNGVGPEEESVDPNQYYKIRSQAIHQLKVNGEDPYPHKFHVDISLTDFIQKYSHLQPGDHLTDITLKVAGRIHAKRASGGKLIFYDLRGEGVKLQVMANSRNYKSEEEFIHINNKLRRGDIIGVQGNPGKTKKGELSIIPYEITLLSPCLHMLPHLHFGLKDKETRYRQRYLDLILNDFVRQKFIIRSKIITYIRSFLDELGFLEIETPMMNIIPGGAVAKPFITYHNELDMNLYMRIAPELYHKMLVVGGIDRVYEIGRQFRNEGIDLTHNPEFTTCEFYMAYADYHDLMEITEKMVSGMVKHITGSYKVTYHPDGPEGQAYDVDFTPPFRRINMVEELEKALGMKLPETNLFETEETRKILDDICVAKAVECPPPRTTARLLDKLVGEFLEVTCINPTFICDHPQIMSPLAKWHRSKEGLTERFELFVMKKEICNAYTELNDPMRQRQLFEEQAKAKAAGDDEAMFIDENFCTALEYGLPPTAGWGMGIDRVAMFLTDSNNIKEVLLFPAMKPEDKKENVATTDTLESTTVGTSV
The target in test [4] is Lysine--tRNA ligase (Plasmodium falciparum (isolate 3D7)) (UniProt Q8IDJ8). Description: Binding affinity to Plasmodium falciparum KRS expressed in Escherichia coli BL21 by thermal shift assay. The essentials:
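Protein thermal shift assay with PfKRS at 2 μM in the presence of L-lysine. Binding is reported as the shift in melting temperature (ΔTm, °C) of the enzyme when the compound is added.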

A short description of test [5]: Selectivity ratio of IC50 for human KRS to IC50 for Plasmodium falciparum KRS.

Lysine--tRNA ligase (Plasmodium falciparum (isolate 3D7), UniProt Q8IDJ8), sequence (Q8IDJ8 whole entry): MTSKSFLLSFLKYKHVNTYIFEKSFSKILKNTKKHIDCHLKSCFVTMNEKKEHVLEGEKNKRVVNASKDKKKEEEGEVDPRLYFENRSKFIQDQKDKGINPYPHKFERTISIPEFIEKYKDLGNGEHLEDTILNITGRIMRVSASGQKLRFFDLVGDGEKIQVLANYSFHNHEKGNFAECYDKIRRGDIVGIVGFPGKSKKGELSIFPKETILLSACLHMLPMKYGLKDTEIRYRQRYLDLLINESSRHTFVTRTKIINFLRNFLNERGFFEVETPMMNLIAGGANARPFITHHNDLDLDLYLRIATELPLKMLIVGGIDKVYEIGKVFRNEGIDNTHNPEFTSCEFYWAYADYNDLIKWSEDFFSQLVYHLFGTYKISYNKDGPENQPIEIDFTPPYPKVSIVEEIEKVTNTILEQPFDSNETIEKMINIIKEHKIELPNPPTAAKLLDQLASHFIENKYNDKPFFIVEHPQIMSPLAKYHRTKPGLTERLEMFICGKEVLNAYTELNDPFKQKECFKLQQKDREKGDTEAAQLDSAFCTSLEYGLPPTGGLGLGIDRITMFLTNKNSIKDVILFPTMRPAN
Lysine--tRNA ligase (Plasmodium falciparum (isolate 3D7)), sequence (Q8IDJ8 1-583): as the sequence (Q8IDJ8 whole entry) above

Consider `C[C@H]1CCC[C@@H](C[C@@H]2Cc3cc(O)cc(O)c3C(=O)O2)O1`, for which the IC50 on Lysine--tRNA ligase [1] was 29 µM; at Lysine--tRNA ligase [3], > 100 µM. Moreover, the EC50 in the test on Plasmodium falciparum was > 2000 nM. Also, the ΔTm was found to be 1.1 °C on Lysine--tRNA ligase [2] and 11.4 °C in test [4].
Take `C[C@H]1CCC[C@H](C[C@@H]2Cc3cc(O)cc(O)c3C(=O)O2)O1`: the IC50 was 4.64 µM at Lysine--tRNA ligase [1] and > 100 µM at Lysine--tRNA ligase [3]. The same molecule came in with an EC50 with Plasmodium falciparum of 1600 nM. Besides, the figures for the ΔTm (at Lysine--tRNA ligase [2]; in test [4]) were 0.5 °C and 14.3 °C, respectively.
`C[C@H]1CCC[C@@H](C[C@H]2Cc3cc(O)cc(O)c3C(=O)O2)O1`: the IC50 was 5.8 µM at Lysine--tRNA ligase [1] and > 100 µM at Lysine--tRNA ligase [3]. This molecule also returned an EC50 in the test on Plasmodium falciparum of 1100 nM. Also, the ΔTm at Lysine--tRNA ligase [2] was determined as 0.1 °C; in test [4], 15.6 °C.
For `C[C@H]1CCC[C@H](C[C@H]2Cc3cc(O)cc(O)c3C(=O)O2)O1` [CLADOSPORIN], the values for the IC50 on Lysine--tRNA ligase [1] and on Lysine--tRNA ligase [3] were 0.12 µM and 105 µM, respectively. Besides, the Ratio IC50 in test [5] came to 840. The EC50 in the test on Plasmodium falciparum was determined as 40 nM. Besides, the ΔTm turned out to be 1.3 °C on Lysine--tRNA ligase [2] and 17.3 °C in test [4].
Turning to `C[C@@H]1CCC[C@H](C[C@H]2Cc3cc(O)cc(O)c3C(=O)O2)O1`, the values for the IC50 at Lysine--tRNA ligase [1] and on Lysine--tRNA ligase [3] were 0.29 µM and > 100 µM, respectively. For the same molecule, in the test on Plasmodium falciparum, a half-maximal response (EC50) required 270 nM. Moreover, the ΔTm at Lysine--tRNA ligase [2] is 1 °C; in test [4], 16.2 °C.
For `C[C@@H]1CCC[C@H](C[C@@H]2Cc3cc(O)cc(O)c3C(=O)O2)O1`, the IC50 was 21.3 µM at Lysine--tRNA ligase [1] and > 100 µM on Lysine--tRNA ligase [3]. Moreover, the EC50 in the test with Plasmodium falciparum was > 2000 nM. The values for the ΔTm (at Lysine--tRNA ligase [2]; in test [4]) were 0.3 °C and 11.8 °C, respectively.
On to `C[C@@H]1CCC[C@@H](C[C@@H]2Cc3cc(O)cc(O)c3C(=O)O2)O1`, for which the IC50 at Lysine--tRNA ligase [1] was 50 µM; on Lysine--tRNA ligase [3], > 100 µM. The EC50 in the test with Plasmodium falciparum is > 2000 nM. Further, the ΔTm at Lysine--tRNA ligase [2] is -0.9 °C; in test [4] it was 7.9 °C.
Turning to `C[C@@H]1CCC[C@@H](C[C@H]2Cc3cc(O)cc(O)c3C(=O)O2)O1`, the IC50 is 7.25 µM at Lysine--tRNA ligase [1] and > 100 µM at Lysine--tRNA ligase [3]. The EC50 with Plasmodium falciparum is 1150 nM. The ΔTm was 1.1 °C on Lysine--tRNA ligase [2] and 13.5 °C in test [4].
